Measurements collected from several papers.
Each line is one published result; the experiments were not run side by side.

Cc1ncc2n1-c1ccc(Cl)cc1C(c1ccccc1F)=NC2
hepatocyte CLint (metabolic stability; Sprague-Dawley rat, hepatocytes; 0.5 µM, pH 7.4): 160 µL/min/10⁶ cells

COc1ccsc1CNCC[C@@]1(c2ccccn2)CCOC2(CCCC2)C1
clearance (human, plasma; intravenous, 1.5 mg, single dose, infusion): 721 mL/min

COc1ccc([C@@]23Oc4cc(OC)cc(OC)c4[C@@]24NC(C)=N[C@@]4(O)[C@H](C(=O)N(C)OC)[C@H]3c2ccccc2)cc1
microsomal CLint (metabolic stability; rat, liver microsomes): 12.2 µL/min/mg

Cn1nccc1[C@]1(CNC(=O)c2ccc(F)c(F)c2-c2ccc(C(F)(F)F)cc2)NC(=O)NC1=O
chromatographic logD (HPLC; pH 7.5): 2.3

C[C@]12CC[C@H]3[C@@H](CCC4=CC(=O)CC[C@@]43C)[C@@H]1CC[C@@H]2O
hepatocyte CLint (metabolic stability; Sprague-Dawley rat, hepatocytes; 1 µM): 240 µL/min/10⁶ cells

O=C1NC(=O)[C@](CNC(=O)c2cnn(-c3ccccc3)n2)(C2CC2)N1
chromatographic logD (HPLC; pH 7.5): 1.8

CONC(=O)[C@H]1[C@@H](O)[C@@]2(O)c3c(OC)cc(OC)cc3O[C@@]2(c2ccc(OC)cc2)[C@@H]1c1ccccc1
microsomal CLint (metabolic stability; rat, liver microsomes): 23.8 µL/min/mg

COc1ccc2c(c1)[C@]13CCCC[C@@H]1[C@H](C2)N(C)CC3
hepatocyte CLint (metabolic stability; Sprague-Dawley rat, hepatocytes; 0.5 µM, pH 7.4): 97 µL/min/10⁶ cells

CNC(C)Cc1ccc2nsnc2c1 (stereo not drawn)
microsomal CLint (metabolic stability; human, liver microsomes; 0.5 µM): 13.1 µL/min/mg
